Measurements as given in ChEMBL document CHEMBL4145471, “New 1,5 and 2,5-disubstituted tetrazoles-dependent activity towards surface barrier of Candida albicans” (Eur J Med Chem, 2018).
Calls of active or inactive are those of the source. The calls are words filed in the database; no cut-off is given here.

Legend:
Candida albicans [1] = assay: Antifungal activity against Candida albicans ATCC 90028 infected in Galleria mellonella larvae assessed as increase in larvae health score at 16 ug/ml preincubated for 30 mins followed by fungal infection and measured after 18 to 48 hrs; type: functional, organism-based
Outline: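 Larvae (195±17 mg, ethanol-disinfected) were injected with 10 µL C. albicans into the last right proleg. Compound at 16 µg/mL in RPMI (10 µL) went into the last left proleg 30 min or 1 h after infection, or 1 h or 30 min before it. A health index was scored from mobility, cocoon formation, melanization and survival, with monitoring every 24 h for 2 days. Controls were infected and PBS-injected larvae.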

Candida albicans [2] = assay: Induction of late apoptosis in Candida albicans ATCC 90028 biofilms assessed as formation of condense chromatin at 16 ug/ml after 18 hrs by propidium iodide/acridine orange staining based confocal laser scanning microscopic analysis; type: functional, organism-based
Outline: (§1)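 Caco-2-free model: the TR146 epithelial layer, 21 days post-seeding on filter inserts, was inoculated with 1.0–1.2×10^5/mL log-phase ATCC 90028 yeast. Biofilms were treated at 256, 16 or 0.0313 µg/mL for 18–48 h at 37°C in 5% CO2 and washed with PBS. Unfixed cells were stained with propidium iodide (5 µg/mL) and acridine orange, then imaged by confocal laser scanning microscopy.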

Candida albicans [3] = assay: Antifungal activity against Candida albicans ATCC 90028 infected in Galleria mellonella larvae assessed as increase in health score at 16 ug/ml treated for 60 mins post infection measured after 18 hrs; type: functional, organism-based
Candida albicans [4] = assay: Antifungal activity against Candida albicans ATCC 90028 assessed as reduction in cell adherence to human Caco2 cells at 256 ug/ml preincubated for 2 hrs followed by compound washout and resuspended in RPMI medium measured after 18 hrs by colony counting assay relative to control; type: functional; design: scale not given: the % may be the effect or the level left
Outline: (§2)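 Yeasts grown 18 h in YEPD at 30°C, then exposed at 10^4/mL to compound in RPMI for 2 h at 35°C with shaking. Washed twice in PBS, resuspended in RPMI and added to Caco-2 monolayers (18 h culture in EMEM/10% FCS) for 2 h at 37°C, 5% CO2. Non-adherent cells rinsed off, Caco-2 lysed with water, and adherent yeasts counted as colonies on Sabouraud agar after 18 h at 30°C. Expressed as % of cells added versus untreated; three experiments.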

Candida albicans [5] = assay: Antifungal activity against Candida albicans ATCC 90028 assessed as reduction in cell adherence to human Caco2 cells at 0.0313 ug/ml preincubated for 2 hrs followed by compound washout and resuspended in RPMI medium measured after 18 hrs by colony counting assay relative to control; type: functional; design: scale not given: the % may be the effect or the level left; outline: as §2
Candida albicans [6] = assay: Induction of necrosis in Candida albicans ATCC 90028 biofilms at 256 ug/ml after 18 hrs by propidium iodide/acridine orange staining based confocal laser scanning microscopic analysis; type: functional, organism-based; outline: as §1
Candida albicans [7] = assay: Antifungal activity against Candida albicans ATCC 90028 after 72 hrs in presence of ergosterol by M27-A3 microdilution method; type: functional; conditions: ATCC 90028, 72 h
Outline: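 Ergosterol-modified M27-A3 assay. Compounds at 512-1 µg/mL serially diluted in RPMI; the 10^3 CFU/mL inoculum is made in RPMI with ergosterol (dissolved in 10% DMSO/1% Tween 80, heated), giving 400 µg/mL ergosterol in the wells. Itraconazole and amphotericin B serve as controls. Plates at 35°C, read after 72 h. MIC is the lowest concentration without visible growth; triplicate on three days, geometric means.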

Candida albicans [8] = assay: Induction of early apoptosis in Candida albicans ATCC 90028 biofilms assessed as chromatin condensation at 0.03 ug/ml after 18 hrs by propidium iodide/acridine orange staining based confocal laser scanning microscopic analysis; type: functional, organism-based; outline: as §1
Candida albicans [9] = assay: Antifungal activity against Candida albicans ATCC 90028 infected in Galleria mellonella larvae assessed as survival at 16 ug/ml treated for 30 to 60 mins post infection and measured after 48 hrs; type: functional, organism-based
Outline: (§3)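 G. mellonella larvae (195±17 mg, ethanol-disinfected) were given 10 µL C. albicans suspension into the last right proleg. A single 10 µL dose at 16 µg/mL in RPMI (diluted from 1600 µg/mL stock) went into the last left proleg, either 30 min or 1 h after infection or 1 h or 30 min before it. Survival was checked every 24 h for 2 days. Untreated infected larvae and PBS-injected larvae served as controls; ≥3 independent experiments, mean±SEM.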

Candida albicans [10] = assay: Induction of early apoptosis in Candida albicans ATCC 90028 biofilms at 256 ug/ml after 18 hrs by propidium iodide/acridine orange staining based confocal laser scanning microscopic analysis; type: functional, organism-based; outline: as §1
Candida albicans [11] = assay: Induction of apoptosis in Candida albicans ATCC 90028 biofilms assessed as detection of DNA ladder at 256 ug/ml after 10 mins by […]; type: functional, organism-based
Candida albicans [12] = assay: Induction of necrosis in Candida albicans ATCC 90028 biofilms assessed as loss of cell membrane integrity at 0.03 ug/ml after 18 hrs by propidium iodide/acridine orange staining based confocal laser scanning microscopic analysis; type: functional, organism-based; outline: as §1
Candida albicans [13] = assay: Antifungal activity against Candida albicans ATCC 90028 infected in Galleria mellonella larvae assessed as increase in larvae survival at 16 ug/ml preincubated for 30 to 60 mins followed by fungal infection and measured every 24 hrs for 2 days; type: functional, organism-based; outline: as §3

With `CCOC(=O)CCn1nnc(-c2ccccc2)n1` the Activity (Candida albicans [1]) was “Active”, the Activity (Candida albicans [2]) was “Active” and the Activity (Candida albicans [3]) was “Active”. The Activity (Candida albicans [4]) was 59.12%, the Activity (Candida albicans [5]) was 63.41% and the Activity (Candida albicans [6]) was “Active”. For the same molecule, the MIC (Candida albicans [7]) was 64 µg/mL, the Activity (Candida albicans [8]) was “Active” and the Activity (Candida albicans [9]) was “inactive”. For the same molecule, the Activity (Candida albicans [10]) was “Active”, the Activity (Candida albicans [11]) was “inactive” and the Activity (Candida albicans [12]) was “Active”. For the same molecule, the Activity (Candida albicans [13]) was “Active”.
